According to ChEMBL document CHEMBL3098105, “7,7'-Diazaindirubin--a small molecule inhibitor of casein kinase 2 in vitro and in cells” (Bioorg Med Chem, 2014):
Calls of active or inactive are those of the source. The rule behind the calls is not given here.

Legend:
[1] = target: MAP kinase-activated protein kinase 3 (Homo sapiens) (UniProt Q16644); assay: Inhibition of human MAPKAP-K3 assessed as residual activity at 1 uM relative to control
[2] = target: 3-phosphoinositide-dependent protein kinase 1 (Homo sapiens) (UniProt O15530); assay: Inhibition of human PDK1 assessed as residual activity at 1 uM relative to control
[3] = target: T1, Cyclin-dependent kinase 5/CDK5 activator 1 (Homo sapiens) (UniProt Q00535+Q15078); assay: Inhibition of CDK5/p35NCK (unknown origin) assessed as residual activity at 1 uM relative to control; type: protein-complex assay
[4] = target: cGMP-dependent protein kinase 1 (Homo sapiens) (UniProt Q13976); assay: Inhibition of human PKG1alpha assessed as residual activity at 1 uM relative to control
[5] = target: T1, Cyclin-dependent kinase 5/CDK5 activator 1 (Homo sapiens); assay: Inhibition of CDK5/p35NCK (unknown origin) assessed as residual activity at 10 uM relative to control; type: protein-complex assay
[6] = target: Platelet-derived growth factor receptor beta (Homo sapiens) (UniProt P09619); assay: Inhibition of human PDGFRbeta assessed as residual activity at 1 uM relative to control
[7] = target: cGMP-dependent protein kinase 1 (Homo sapiens) (UniProt Q13976); assay: Inhibition of human PKG1beta assessed as residual activity at 1 uM relative to control
[8] = target: Serine/threonine-protein kinase haspin (Homo sapiens) (UniProt Q8TF76); assay: Inhibition of human Haspin assessed as residual activity at 1 uM relative to control
[9] = target: Tyrosine-protein kinase Fes/Fps (Homo sapiens) (UniProt P07332); assay: Inhibition of human Fes assessed as residual activity at 1 uM relative to control
[10] = target: Tyrosine-protein kinase ITK/TSK (Homo sapiens) (UniProt Q08881); assay: Inhibition of human Itk assessed as residual activity at 1 uM relative to control
[11] = target: Activin receptor type-1B (Homo sapiens) (UniProt P36896); assay: Inhibition of human ALK4 assessed as residual activity at 1 uM relative to control
[12] = target: Cyclin-dependent kinase 4/cyclin D1 (Homo sapiens) (UniProt P11802+P24385); assay: Inhibition of CDK4/CycD1 (unknown origin) assessed as residual activity at 10 uM relative to control; type: protein-complex assay
[13] = target: Tyrosine-protein kinase FRK (Homo sapiens) (UniProt P42685); assay: Inhibition of human PTK5 assessed as residual activity at 1 uM relative to control
[14] = target: Aurora kinase C (Homo sapiens) (UniProt Q9UQB9); assay: Inhibition of Aurora-C (unknown origin) assessed as residual activity at 1 uM relative to control
[15] = target: Serine/threonine-protein kinase WNK3 (Homo sapiens) (UniProt Q9BYP7); assay: Inhibition of human WNK3 assessed as residual activity at 1 uM relative to control
[16] = target: Cyclin-dependent kinase 1/cyclin B1 (Homo sapiens) (UniProt P06493+P14635); assay: Inhibition of human CDK1/cyclinB assessed as residual activity at 1 uM relative to control; type: protein-complex assay
[17] = target: RAC-alpha serine/threonine-protein kinase (Homo sapiens) (UniProt P31749); assay: Inhibition of human PKBalpha assessed as residual activity at 1 uM relative to control
[18] = target: Protein kinase C delta type (Homo sapiens) (UniProt Q05655); assay: Inhibition of human PKCdelta assessed as residual activity at 1 uM relative to control
[19] = target: NUAK family SNF1-like kinase 1 (Homo sapiens) (UniProt O60285); assay: Inhibition of human ARK5 assessed as residual activity at 1 uM relative to control
[20] = system: BT-549; assay: Antiproliferative activity against human BT549 cells after 3 days by sulforhodamine B assay; type: functional; conditions: BT-549, 72 h
Procedure, shortened: (§1)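 Tested in the NCI 60 cell line panel. GI50 is the concentration giving 50% inhibition of cell growth, and values are the mean of two series of tests.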

[21] = target: Serine/threonine-protein kinase B-raf (Homo sapiens) (UniProt P15056); assay: Inhibition of wild type B-RAF (unknown origin) assessed as residual activity at 1 uM relative to control
[22] = target: Inhibitor of nuclear factor kappa-B kinase subunit alpha (Homo sapiens) (UniProt O15111); assay: Inhibition of human IKKalpha assessed as residual activity at 1 uM relative to control
[23] = system: NCI-H226; assay: Antiproliferative activity against human NCI-H226 cells after 3 days by sulforhodamine B assay; type: functional; conditions: NCI-H226, 72 h; procedure, shortened: as §1
[24] = target: Proto-oncogene tyrosine-protein kinase receptor Ret (Homo sapiens) (UniProt P07949); assay: Inhibition of RET (unknown origin) assessed as residual activity at 10 uM relative to control
[25] = target: Receptor tyrosine-protein kinase erbB-2 (Homo sapiens) (UniProt P04626); assay: Inhibition of ERBB2 (unknown origin) assessed as residual activity at 1 uM relative to control
[26] = target: T2, Casein kinase II (Homo sapiens) (UniProt P67870+P68400+P19784); assay: Inhibition of CK2 in human MCF7 cells assessed as reduction of Akt phosphorylation at S473 at 0.25 to 8 uM after 2 hrs by Western blot analysis; type: cell-based
Procedure, shortened: (§2)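 Cells were lysed in urea lysis buffer (6 M urea, NaF, Na3VO4, protease inhibitors). 20–40 µg protein was run on 10% SDS-PAGE and detected by ECL. Primary antibodies (pAkt S473, PARP, β-actin loading control) were used at 1:1000 overnight at 4 °C. DMSO was the vehicle control. For the pAkt blots, cells were treated for 2 h with Ly294002 as positive control.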

[27] = target: T2, Casein kinase II (Homo sapiens); assay: Inhibition of CK2 in human HEK293 cells assessed as reduction of Akt phosphorylation at S473 at 0.25 to 8 uM after 2 hrs by Western blot analysis; type: cell-based; procedure, shortened: as §2
[28] = target: Protein kinase C beta type (Homo sapiens) (UniProt P05771); assay: Inhibition of human PKCbeta2 assessed as residual activity at 1 uM relative to control
[29] = target: Mast/stem cell growth factor receptor Kit (Homo sapiens) (UniProt P10721); assay: Inhibition of human cKit assessed as residual activity at 1 uM relative to control
[30] = target: Myosin light chain kinase, smooth muscle (Homo sapiens) (UniProt Q15746); assay: Inhibition of human MLCK assessed as residual activity at 1 uM relative to control
[31] = target: Receptor tyrosine-protein kinase erbB-2 (Homo sapiens) (UniProt P04626); assay: Inhibition of ERBB2 (unknown origin) assessed as residual activity at 10 uM relative to control
[32] = target: Protein-tyrosine kinase 6 (Homo sapiens) (UniProt Q13882); assay: Inhibition of human BRK assessed as residual activity at 1 uM relative to control
[33] = target: Serine/threonine-protein kinase B-raf (Homo sapiens) (UniProt P15056); assay: Inhibition of wild type B-RAF (unknown origin) assessed as residual activity at 10 uM relative to control
[34] = target: Receptor-type tyrosine-protein kinase FLT3 (Homo sapiens) (UniProt P36888); assay: Inhibition of FLT3 (unknown origin) assessed as residual activity at 1 uM relative to control
[35] = target: Serine/threonine-protein kinase TAO1 (Homo sapiens) (UniProt Q7L7X3); assay: Inhibition of human TAO1 assessed as residual activity at 1 uM relative to control

Serine/threonine-protein kinase B-raf (Homo sapiens), sequence (P15056 whole entry): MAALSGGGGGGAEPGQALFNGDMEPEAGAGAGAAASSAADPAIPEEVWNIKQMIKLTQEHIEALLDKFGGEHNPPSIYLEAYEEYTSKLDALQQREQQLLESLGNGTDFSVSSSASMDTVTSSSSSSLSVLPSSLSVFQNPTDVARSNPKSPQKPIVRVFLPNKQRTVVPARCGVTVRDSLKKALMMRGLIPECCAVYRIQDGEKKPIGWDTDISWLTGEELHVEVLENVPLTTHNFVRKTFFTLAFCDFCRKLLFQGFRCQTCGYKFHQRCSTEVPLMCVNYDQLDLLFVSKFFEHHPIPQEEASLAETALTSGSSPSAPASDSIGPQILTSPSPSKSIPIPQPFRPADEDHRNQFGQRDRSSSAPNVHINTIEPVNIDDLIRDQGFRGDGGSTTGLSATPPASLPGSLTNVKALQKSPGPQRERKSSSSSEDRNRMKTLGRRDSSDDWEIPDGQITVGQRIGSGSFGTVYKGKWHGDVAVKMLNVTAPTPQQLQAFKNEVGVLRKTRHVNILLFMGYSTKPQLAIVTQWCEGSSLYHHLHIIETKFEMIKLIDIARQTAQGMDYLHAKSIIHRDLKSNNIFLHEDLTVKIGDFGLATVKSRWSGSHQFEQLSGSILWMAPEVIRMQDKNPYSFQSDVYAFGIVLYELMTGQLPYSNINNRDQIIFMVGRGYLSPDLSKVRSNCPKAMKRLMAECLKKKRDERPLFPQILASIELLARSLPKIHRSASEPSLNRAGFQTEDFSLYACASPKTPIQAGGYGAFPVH
cGMP-dependent protein kinase 1 (Homo sapiens), sequence (Q13976 whole entry): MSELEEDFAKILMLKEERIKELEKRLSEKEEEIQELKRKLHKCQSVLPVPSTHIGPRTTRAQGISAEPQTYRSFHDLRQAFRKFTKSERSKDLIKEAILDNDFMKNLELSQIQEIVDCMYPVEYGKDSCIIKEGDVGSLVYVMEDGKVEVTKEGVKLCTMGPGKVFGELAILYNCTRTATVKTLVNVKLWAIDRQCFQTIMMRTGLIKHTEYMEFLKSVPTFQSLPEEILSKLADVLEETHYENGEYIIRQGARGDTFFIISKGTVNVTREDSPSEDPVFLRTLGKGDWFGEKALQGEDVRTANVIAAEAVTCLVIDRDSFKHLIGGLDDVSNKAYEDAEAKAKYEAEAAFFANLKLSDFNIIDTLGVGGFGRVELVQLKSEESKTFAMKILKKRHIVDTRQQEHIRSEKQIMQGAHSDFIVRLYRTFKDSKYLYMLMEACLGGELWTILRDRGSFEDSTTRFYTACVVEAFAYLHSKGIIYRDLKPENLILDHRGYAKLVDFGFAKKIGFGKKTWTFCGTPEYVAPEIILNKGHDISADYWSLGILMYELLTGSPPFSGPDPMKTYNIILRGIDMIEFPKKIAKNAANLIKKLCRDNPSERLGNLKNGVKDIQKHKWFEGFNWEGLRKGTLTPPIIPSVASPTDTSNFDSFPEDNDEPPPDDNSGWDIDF
T1 sequence (Q00535 whole entry): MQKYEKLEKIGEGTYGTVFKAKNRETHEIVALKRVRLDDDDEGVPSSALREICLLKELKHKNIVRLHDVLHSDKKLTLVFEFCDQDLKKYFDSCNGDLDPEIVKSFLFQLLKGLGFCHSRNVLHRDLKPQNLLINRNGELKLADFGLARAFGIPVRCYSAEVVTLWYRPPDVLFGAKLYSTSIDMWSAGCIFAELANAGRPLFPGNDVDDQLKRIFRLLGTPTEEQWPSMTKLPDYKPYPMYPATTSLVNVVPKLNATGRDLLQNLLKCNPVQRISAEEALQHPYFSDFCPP
T1 sequence (Q15078 99-307 partner limits assumed): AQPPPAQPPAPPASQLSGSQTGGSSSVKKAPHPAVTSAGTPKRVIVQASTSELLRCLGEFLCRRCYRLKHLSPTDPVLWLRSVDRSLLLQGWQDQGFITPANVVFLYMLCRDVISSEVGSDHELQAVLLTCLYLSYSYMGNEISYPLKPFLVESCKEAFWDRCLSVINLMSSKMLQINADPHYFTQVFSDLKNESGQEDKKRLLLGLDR
Receptor tyrosine-protein kinase erbB-2 (Homo sapiens), sequence (P04626 whole entry): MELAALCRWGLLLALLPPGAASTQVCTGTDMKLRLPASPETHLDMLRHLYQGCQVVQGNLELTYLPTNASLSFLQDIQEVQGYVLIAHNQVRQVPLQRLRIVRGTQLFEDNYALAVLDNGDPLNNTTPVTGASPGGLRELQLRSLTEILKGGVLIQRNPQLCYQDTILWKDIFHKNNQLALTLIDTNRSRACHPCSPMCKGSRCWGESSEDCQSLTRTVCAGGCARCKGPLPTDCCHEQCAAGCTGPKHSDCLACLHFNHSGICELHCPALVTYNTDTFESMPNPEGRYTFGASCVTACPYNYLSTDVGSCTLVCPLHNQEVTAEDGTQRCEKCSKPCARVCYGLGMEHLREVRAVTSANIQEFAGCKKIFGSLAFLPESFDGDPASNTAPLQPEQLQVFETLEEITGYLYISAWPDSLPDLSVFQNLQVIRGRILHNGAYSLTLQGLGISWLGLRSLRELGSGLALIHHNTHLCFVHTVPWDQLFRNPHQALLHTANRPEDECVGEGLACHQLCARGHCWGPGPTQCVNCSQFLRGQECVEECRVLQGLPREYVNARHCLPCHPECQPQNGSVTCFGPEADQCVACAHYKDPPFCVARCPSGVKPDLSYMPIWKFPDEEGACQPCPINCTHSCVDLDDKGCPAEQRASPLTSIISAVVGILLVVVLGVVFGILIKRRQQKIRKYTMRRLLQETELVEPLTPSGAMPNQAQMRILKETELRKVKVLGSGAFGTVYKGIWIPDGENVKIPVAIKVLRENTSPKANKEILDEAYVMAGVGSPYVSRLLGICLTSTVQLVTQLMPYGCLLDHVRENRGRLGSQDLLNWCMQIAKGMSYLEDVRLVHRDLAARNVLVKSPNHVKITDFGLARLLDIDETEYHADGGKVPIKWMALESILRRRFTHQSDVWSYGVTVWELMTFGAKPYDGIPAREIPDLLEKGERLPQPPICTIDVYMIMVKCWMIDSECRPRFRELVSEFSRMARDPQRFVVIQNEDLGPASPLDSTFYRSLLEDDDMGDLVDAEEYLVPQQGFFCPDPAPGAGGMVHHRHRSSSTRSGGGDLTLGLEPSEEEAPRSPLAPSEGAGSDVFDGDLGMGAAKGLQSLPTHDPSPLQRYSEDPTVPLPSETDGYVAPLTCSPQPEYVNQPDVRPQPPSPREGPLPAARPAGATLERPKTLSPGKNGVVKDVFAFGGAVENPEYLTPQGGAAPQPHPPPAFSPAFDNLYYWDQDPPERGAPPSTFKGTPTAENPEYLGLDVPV
Platelet-derived growth factor receptor beta (Homo sapiens), sequence (P09619 whole entry): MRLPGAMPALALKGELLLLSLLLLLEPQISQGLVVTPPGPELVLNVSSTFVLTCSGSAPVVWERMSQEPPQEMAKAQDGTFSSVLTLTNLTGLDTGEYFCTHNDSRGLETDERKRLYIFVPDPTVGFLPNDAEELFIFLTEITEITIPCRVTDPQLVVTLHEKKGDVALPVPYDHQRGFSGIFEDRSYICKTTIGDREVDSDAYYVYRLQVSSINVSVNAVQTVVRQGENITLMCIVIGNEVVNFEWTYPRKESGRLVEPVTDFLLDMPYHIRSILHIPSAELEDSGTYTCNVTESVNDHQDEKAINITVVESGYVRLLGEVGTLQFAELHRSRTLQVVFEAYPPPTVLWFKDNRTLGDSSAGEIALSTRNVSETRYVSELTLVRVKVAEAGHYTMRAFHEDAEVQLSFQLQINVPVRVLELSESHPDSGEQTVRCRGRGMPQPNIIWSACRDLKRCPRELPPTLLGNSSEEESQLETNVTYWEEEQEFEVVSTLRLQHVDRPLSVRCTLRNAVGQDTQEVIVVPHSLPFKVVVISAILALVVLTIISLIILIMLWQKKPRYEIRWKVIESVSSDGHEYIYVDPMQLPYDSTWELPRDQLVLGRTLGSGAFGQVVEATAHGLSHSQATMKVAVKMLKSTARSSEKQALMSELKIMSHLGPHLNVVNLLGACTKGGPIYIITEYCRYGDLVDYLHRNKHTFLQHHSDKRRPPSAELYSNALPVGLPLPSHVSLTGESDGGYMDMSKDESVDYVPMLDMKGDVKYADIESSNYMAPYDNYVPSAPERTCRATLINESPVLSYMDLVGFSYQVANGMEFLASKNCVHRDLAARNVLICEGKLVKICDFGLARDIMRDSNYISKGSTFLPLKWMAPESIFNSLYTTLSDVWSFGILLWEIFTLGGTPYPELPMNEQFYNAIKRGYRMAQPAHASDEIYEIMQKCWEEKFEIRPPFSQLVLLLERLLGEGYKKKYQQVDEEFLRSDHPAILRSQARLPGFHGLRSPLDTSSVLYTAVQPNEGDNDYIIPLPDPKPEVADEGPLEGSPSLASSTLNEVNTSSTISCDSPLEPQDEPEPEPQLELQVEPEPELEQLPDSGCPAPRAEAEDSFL
Protein kinase C delta type (Homo sapiens), sequence (Q05655 whole entry, looked up): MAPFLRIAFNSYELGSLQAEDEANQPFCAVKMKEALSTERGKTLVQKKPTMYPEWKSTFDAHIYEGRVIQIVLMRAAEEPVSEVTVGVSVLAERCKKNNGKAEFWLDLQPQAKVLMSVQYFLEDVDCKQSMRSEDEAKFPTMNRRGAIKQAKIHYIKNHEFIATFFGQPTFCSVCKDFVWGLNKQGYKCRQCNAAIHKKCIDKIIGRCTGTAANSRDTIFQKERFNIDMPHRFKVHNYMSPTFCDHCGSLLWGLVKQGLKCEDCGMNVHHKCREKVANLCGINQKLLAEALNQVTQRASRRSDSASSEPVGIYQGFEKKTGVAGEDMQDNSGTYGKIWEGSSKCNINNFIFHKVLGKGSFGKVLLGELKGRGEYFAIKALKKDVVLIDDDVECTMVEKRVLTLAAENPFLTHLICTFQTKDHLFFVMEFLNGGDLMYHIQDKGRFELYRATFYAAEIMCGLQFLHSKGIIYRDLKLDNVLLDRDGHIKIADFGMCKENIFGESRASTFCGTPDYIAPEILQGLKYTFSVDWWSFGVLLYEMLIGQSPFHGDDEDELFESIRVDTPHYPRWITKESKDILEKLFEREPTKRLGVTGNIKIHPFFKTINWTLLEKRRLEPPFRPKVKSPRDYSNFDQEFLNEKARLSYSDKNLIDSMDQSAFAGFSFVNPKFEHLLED

Activity [1]: 98% | Activity [2]: 97% | Activity [3]: 106% | Activity [4]: 121% | Activity [5]: 104% | Activity [6]: 160% | Activity [7]: 90% | Activity [8]: 64% | Activity [9]: 107% | Activity [10]: 106% | Activity [11]: 106% | Activity [12]: 88% | Activity [13]: 92% | Activity [14]: 89% | Activity [15]: 106% | Activity [16]: 101% | Activity [17]: 94% | Activity [18]: 126% | Activity [19]: 81% | GI50 [20]: 1600 nM | Activity [21]: 80% | Activity [22]: 99% | GI50 [23]: 1420 nM | Activity [24]: 97% | Activity [25]: 99% | inhibition [26]: Active | inhibition [27]: Active | Activity [28]: 101% | Activity [29]: 83% | Activity [30]: 73% | Activity [31]: 102% | Activity [32]: 102% | Activity [33]: 94% | Activity [34]: 79% | Activity [35]: 98%
SMILES: O=C1Nc2ncccc2/C1=C1/Nc2ncccc2C1=O
